Data published in ChEMBL document CHEMBL4261518, “Side chain-functionalized aniline-derived ursolic acid derivatives as multidrug resistance reversers that block the nuclear factor-kappa B (NF-κB) pathway and cell proliferation” (Medchemcomm, 2017).
Activity calls are given as the source filed them. No cut-off for these calls is given here.

Legend:
MGC-803 = test: Cytotoxicity against human MGC803 cells after 48 hrs by MTT assay; format: functional, cell-based; conditions: MGC-803, 48 h
Method in brief: (§1)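 Cells grown overnight in DMEM + 10% FBS at 37 °C under 5% CO2, then given a range of compound concentrations for 48 h. MTT added for about 4 h, medium replaced by DMSO, absorbance read at 570/630 nm. IC50 reported as mean ± SD of five independent experiments.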

[1] = Cytotoxicity against human SPCA2 cells after 48 hrs by MTT assay; format: functional, cell-based; conditions: SPCA2, 48 h; method in brief: as §1
NCI-H460 [2] = test: Cytotoxicity against human NCI-H460 cells after 48 hrs by MTT assay; format: functional, cell-based; conditions: NCI-H460, 48 h; method in brief: as §1
A549 = test: Cytotoxicity against human A549 cells after 48 hrs by MTT assay; format: functional, cell-based; conditions: A549, 48 h; method in brief: as §1
T-24 = test: Cytotoxicity against human T24 cells after 48 hrs by MTT assay; format: functional, cell-based; conditions: T-24, 48 h; method in brief: as §1
L02 = test: Cytotoxicity against human HL7702 cells after 48 hrs by MTT assay; format: cell-based; conditions: L02, 48 h; method in brief: as §1
[3] = Inhibition of TNFalpha-induced NF-kB (unknown origin) activation expressed in human NCI-H460 cells after 7 hrs by luciferase reporter gene assay; format: cell-based; conditions: NCI-H460, 7 h
Method in brief: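 NCI-H460 cells transiently co-transfected with pNF-κB-Luc reporter and pSV-β-galactosidase internal control by lipofectamine. Medium changed after 6 h, then 6 h further culture. TNF-α (15 ng ml–1) plus compound given together for 7 h. Luciferase ratio to TNF-α-only cells, corrected for non-TNF background and viability. IC50 from sigmoidal variable-slope fit.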

[4] = biological target: Transcription factor p65 (Homo sapiens) (UniProt Q04206); test: Inhibition of TNFalpha-induced NF-kB p65 activation human NCI-H460 cells assessed as reduction in DNA binding ability at 5 to 10 uM by ELISA relative to control; format: cell-based
[5] = Cytotoxicity against human NCI-H460/DOX cells after 48 hrs by MTT assay; format: functional, cell-based; conditions: NCI-H460, 48 h; method in brief: as §1
[6] = Resistant factor, ratio of IC50 for human NCI-H460/DOX cells to IC50 for human NCI-H460 cells; format: functional
HepG2 = test: Cytotoxicity against human HepG2 cells after 48 hrs by MTT assay; format: functional, cell-based; conditions: HepG2, 48 h; method in brief: as §1
[7] = Cytotoxicity against human HepG2/DOX cells after 48 hrs by MTT assay; format: functional, cell-based; method in brief: as §1
[8] = Resistant factor, ratio of IC50 for human HepG2/DOX cells to IC50 for human HepG2 cells; format: functional
NCI-H460 [9] = test: Inhibition of TNFalpha-induced TAK1 protein expression in human NCI-H460 cells by Western blot analysis; format: functional, cell-based
Method in brief: (§2)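 TNF-α-stimulated NCI-H460 cells treated with compound, lysed in ice-cold RIPA with protease and phosphatase inhibitors, protein measured by Bradford. Equal protein run on 12% SDS-PAGE, transferred to PVDF. Probed overnight at 4 °C for TAK1, TAB1, IKKα, p-IKKα/β or NF-κB p65, then HRP secondary (1:2000), chemiluminescence, β-actin loading control. Three separate experiments.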

NCI-H460 [10] = test: Inhibition of TNFalpha-induced TAB1 protein expression in human NCI-H460 cells by Western blot analysis; format: functional, cell-based; method in brief: as §2
NCI-H460 [11] = test: Inhibition of TNFalpha-induced NF-kB protein expression in human NCI-H460 cells by Western blot analysis; format: functional, cell-based; method in brief: as §2
[12] = biological target: Inhibitor of NF-kappa-B kinase alpha/beta (Homo sapiens) (UniProt O14920+O15111); test: Inhibition of TNFalpha-induced IKKalpha/beta phosphorylation in human NCI-H460 cells by Western blot analysis; format: cell-based; method in brief: as §2
NCI-H460 [13] = test: Inhibition of TNFalpha-induced IKKalpha protein expression in human NCI-H460 cells at 5 to 10 uM by Western blot analysis; format: functional, cell-based; method in brief: as §2
NCI-H460 [14] = test: Induction of apoptosis in human NCI-H460 cells assessed as live cells at 5 uM after 24 hrs by propidium iodide/Annexin V-FITC staining based flow cytometry (reference value: 89%); format: functional
NCI-H460 [15] = test: Induction of apoptosis in human NCI-H460 cells assessed as early apoptotic cells at 5 uM after 24 hrs by propidium iodide/Annexin V-FITC staining based flow cytometry (reference value: 2.79%); format: functional
NCI-H460 [16] = test: Induction of apoptosis in human NCI-H460 cells assessed as late apoptotic cells at 5 uM after 24 hrs by propidium iodide/Annexin V-FITC staining based flow cytometry (reference value: 5.4%); format: functional
NCI-H460 [17] = test: Induction of apoptosis in human NCI-H460 cells assessed as necrotic cells at 5 uM after 24 hrs by propidium iodide/Annexin V-FITC staining based flow cytometry (reference value: 2.8%); format: functional
NCI-H460 [18] = test: Induction of apoptosis in human NCI-H460 cells assessed as live cells at 10 uM after 24 hrs by propidium iodide/Annexin V-FITC staining based flow cytometry (reference value: 89%); format: functional
NCI-H460 [19] = test: Induction of apoptosis in human NCI-H460 cells assessed as early apoptotic cells at 10 uM after 24 hrs by propidium iodide/Annexin V-FITC staining based flow cytometry (reference value: 2.79%); format: functional
NCI-H460 [20] = test: Induction of apoptosis in human NCI-H460 cells assessed as late apoptotic cells at 10 uM after 24 hrs by propidium iodide/Annexin V-FITC staining based flow cytometry (reference value: 5.4%); format: functional
NCI-H460 [21] = test: Induction of apoptosis in human NCI-H460 cells assessed as necrotic cells at 10 uM after 24 hrs by propidium iodide/Annexin V-FITC staining based flow cytometry (reference value: 2.8%); format: functional
NCI-H460 [22] = test: Induction of apoptosis in human NCI-H460 cells after 24 hrs by propidium iodide/Annexin V-FITC staining based flow cytometry; format: functional, cell-based
NCI-H460 [23] = test: Cell cycle arrest in human NCI-H460 cells assessed as accumulation at G1-phase at 5 uM after 24 to 48 hrs by propidium iodide staining based flow cytometry (reference value: 41.83%); format: functional
NCI-H460 [24] = test: Cell cycle arrest in human NCI-H460 cells assessed as accumulation at G2-phase at 5 uM after 24 to 48 hrs by propidium iodide staining based flow cytometry (reference value: 3.82%); format: functional
NCI-H460 [25] = test: Cell cycle arrest in human NCI-H460 cells assessed as accumulation at S-phase at 5 uM after 24 to 48 hrs by propidium iodide staining based flow cytometry (reference value: 54.36%); format: functional
NCI-H460 [26] = test: Cell cycle arrest in human NCI-H460 cells assessed as accumulation at G1-phase at 10 uM after 24 to 48 hrs by propidium iodide staining based flow cytometry (reference value: 41.83%); format: functional
NCI-H460 [27] = test: Cell cycle arrest in human NCI-H460 cells assessed as accumulation at G2-phase at 10 uM after 24 to 48 hrs by propidium iodide staining based flow cytometry (reference value: 3.82%); format: functional
NCI-H460 [28] = test: Cell cycle arrest in human NCI-H460 cells assessed as accumulation at S-phase at 10 uM after 24 to 48 hrs by propidium iodide staining based flow cytometry (reference value: 54.36%); format: functional
NCI-H460 [29] = test: Induction of apoptosis in human NCI-H460 cells assessed as nuclear condensation after 24 hrs by Hoechst 33258 staining based fluorescence microscopic method; format: functional, cell-based
Method in brief: (§3)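 NCI-H460 cells (2 × 10^6) in six-well plates exposed to 5 or 10 μM for 24 h. Fixed 10 min in 4% paraformaldehyde, washed in cold PBS, stained with Hoechst 33258 for 5 min in the dark. Viewed by fluorescence microscopy at ex 350/em 460 nm; brightly stained condensed nuclei scored as apoptotic.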

NCI-H460 [30] = test: Induction of apoptosis in human NCI-H460 cells assessed as chromatin condensation after 24 hrs by Hoechst 33258 staining based fluorescence microscopic method; format: functional, cell-based; method in brief: as §3
NCI-H460 [31] = test: Induction of ROS generation in human NCI-H460 cells at 5 uM after 24 hrs by DCF-DA staining based flow cytometry (reference value: 12.9%); format: functional
NCI-H460 [32] = test: Induction of ROS generation in human NCI-H460 cells at 10 uM after 24 hrs by DCF-DA staining based flow cytometry (reference value: 12.9%); format: functional
NCI-H460 [33] = test: Induction of ROS generation in human NCI-H460 cells at 10 uM after 24 hrs by DCF-DA staining based flow cytometry relative to control; format: functional
NCI-H460 [34] = test: Cytotoxicity against human NCI-H460 cells harboring pNF-kB-Luc assessed as reduction in cell viability after 7 hrs by MTT assay relative to control; set-up: concentration or dose not given beside the values; conditions: nci-h460, 7 h

Sequence of Transcription factor p65 (Homo sapiens) (Q04206 whole entry): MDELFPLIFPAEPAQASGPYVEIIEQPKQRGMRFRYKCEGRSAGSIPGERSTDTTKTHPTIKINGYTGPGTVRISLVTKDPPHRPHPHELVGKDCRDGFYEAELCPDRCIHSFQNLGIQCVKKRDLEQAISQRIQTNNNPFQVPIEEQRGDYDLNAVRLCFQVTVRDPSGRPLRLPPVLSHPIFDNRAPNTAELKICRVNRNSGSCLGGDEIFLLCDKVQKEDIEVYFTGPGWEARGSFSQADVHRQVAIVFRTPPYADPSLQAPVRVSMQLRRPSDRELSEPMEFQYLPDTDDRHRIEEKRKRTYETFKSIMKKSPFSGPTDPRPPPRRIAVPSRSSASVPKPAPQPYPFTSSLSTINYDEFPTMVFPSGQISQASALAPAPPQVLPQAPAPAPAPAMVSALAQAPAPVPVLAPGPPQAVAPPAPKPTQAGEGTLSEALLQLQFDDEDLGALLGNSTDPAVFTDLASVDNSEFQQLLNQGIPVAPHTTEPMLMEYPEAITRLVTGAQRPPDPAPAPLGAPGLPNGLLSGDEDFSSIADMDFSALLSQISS

- IC50 [3]: 0.36 µM
- fold change (FC) [4]: 2.3
- inhibition [12]: Dose-dependent effect
SMILES: CC(=O)O[C@H]1CC[C@]2(C)[C@H]3CC=C4[C@@H]5[C@@H](C)[C@H](C)CC[C@]5(C(=O)NCCN(C)C)CC[C@@]4(C)[C@]3(C)CC[C@H]2C1(C)C
- IC50 (MGC-803): 7.96 µM
- IC50 [1]: 5.38 µM
- IC50 (NCI-H460 [2]): 3.08 µM
- IC50 (A549): 4.32 µM
- IC50 (T-24): 5.51 µM
- IC50 (L02): > 50 µM
- IC50 [5]: 5.2 µM
- Ratio IC50 [6]: 1.68
- IC50 (HepG2): 8.14 µM
- IC50 [7]: 10.8 µM
- Ratio IC50 [8]: 1.33
- inhibition (NCI-H460 [9]): Dose-dependent effect
- inhibition (NCI-H460 [10]): Dose-dependent effect
- inhibition (NCI-H460 [11]): Dose-dependent effect
- inhibition (NCI-H460 [13]): Active
- Activity (NCI-H460 [14]): 79.9%
- Activity (NCI-H460 [15]): 12.3%
- Activity (NCI-H460 [16]): 3.9%
- Activity (NCI-H460 [17]): 3.85%
- Activity (NCI-H460 [18]): 41.9%
- Activity (NCI-H460 [19]): 47.1%
- Activity (NCI-H460 [20]): 5.16%
- Activity (NCI-H460 [21]): 5.8%
- Activity (NCI-H460 [22]): Dose-dependent effect
- Activity (NCI-H460 [23]): 49.26%
- Activity (NCI-H460 [24]): 4.46%
- Activity (NCI-H460 [25]): 46.27%
- Activity (NCI-H460 [26]): 53.82%
- Activity (NCI-H460 [27]): 4.23%
- Activity (NCI-H460 [28]): 41.95%
- Activity (NCI-H460 [29]): Dose-dependent effect
- Activity (NCI-H460 [30]): Dose-dependent effect
- Activity (NCI-H460 [31]): 14.9%
- Activity (NCI-H460 [32]): 40.8%
- fold change (FC) (NCI-H460 [33]): >3
- Activity (NCI-H460 [34]): < 5%
